# Test results published in ChEMBL document CHEMBL1129249, “Synthesis and activity of a novel series of 3-biarylquinuclidine squalene synthase inhibitors” (J Med Chem, 1996).
# Molecular target: T1, Squalene synthase (Rattus norvegicus, UniProt Q02769)
# T1 sequence (Q02769 whole entry): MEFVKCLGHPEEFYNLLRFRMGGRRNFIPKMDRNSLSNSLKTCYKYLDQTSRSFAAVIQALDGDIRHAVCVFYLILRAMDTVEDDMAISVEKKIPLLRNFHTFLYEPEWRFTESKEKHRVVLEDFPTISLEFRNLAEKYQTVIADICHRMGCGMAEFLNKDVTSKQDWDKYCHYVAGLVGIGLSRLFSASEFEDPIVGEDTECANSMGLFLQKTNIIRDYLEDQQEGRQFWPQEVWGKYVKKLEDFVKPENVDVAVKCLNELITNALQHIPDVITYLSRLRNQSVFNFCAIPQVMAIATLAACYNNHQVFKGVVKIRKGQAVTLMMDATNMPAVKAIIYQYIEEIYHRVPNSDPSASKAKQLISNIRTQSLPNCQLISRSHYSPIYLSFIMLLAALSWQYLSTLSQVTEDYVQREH
# Test: In vitro inhibition against rat microsomal squalene synthase (SS)
# Outline: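 Squalene synthase came from rat microsomes. Inhibition was tested in phosphate buffer. IC50 values are from duplicate determinations (n = 2).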
row,SMILES,IC50
1,OC1(c2ccc(-c3ccncc3)cc2)CN2CCC1CC2 (stereo unspecified),161 nM
2,COC1(c2ccc(-c3ccccc3)cc2)CN2CCC1CC2 (stereo unspecified),> 2500 nM
3,O=S(=O)(NC1CN2CCC1CC2)c1ccc(-c2ccccc2)cc1 (stereo unspecified),> 2500 nM
4,OC1(c2ccc(-c3cccs3)cc2)CN2CCC1CC2 (stereo unspecified),40 nM
5,OC1(c2ccc(-c3cccnc3)cc2)CN2CCC1CC2 (stereo unspecified),270 nM
6,OC1(c2ccc(-c3cccs3)s2)CN2CCC1CC2 (stereo unspecified),> 2500 nM
7,O=S(=O)(c1ccc(-c2ccccc2)cc1)C1CN2CCC1CC2 (stereo unspecified),> 2500 nM
8,C(=C\C1CN2CCC1CC2)/c1ccc(-c2ccccc2)cc1 (stereo unspecified),4 nM
9,OC1(c2ccc(-c3ncccn3)cc2)CN2CCC1CC2 (stereo unspecified),30 nM
10,Oc1ccc(-c2ccc(C3(O)CN4CCC3CC4)cc2)cc1 (stereo unspecified),132 nM
11,C(=C/C1CN2CCC1CC2)/c1ccc(-c2ccccc2)cc1 (stereo unspecified),580 nM
12,OC(c1ccc(-c2ccccc2)cc1)C1CN2CCC1CC2 (stereo in doubt; 32),2500 nM
13,OC1(c2ccc(-c3nc4ccccc4s3)cc2)CN2CCC1CC2 (stereo unspecified),6 nM
14,O=C(NC1CN2CCC1CC2)c1ccc(-c2ccccc2)cc1 (stereo unspecified),1200 nM
15,OC1(c2ccc(-c3ccccc3)cc2)CN2CCC1CC2 (stereo in doubt; 2),16 nM
16,C1=C(c2ccc(-c3ccccc3)cc2)C2CCN1CC2,18 nM
17,OC1(c2ccc(-c3ccc(-c4ccccc4)cc3)cc2)CN2CCC1CC2 (stereo unspecified),370 nM
18,OC1(c2ccc(-c3cnc4ccccc4c3)cc2)CN2CCC1CC2 (stereo unspecified),200 nM
19,[O-][S+](CC1(O)CN2CCC1CC2)c1ccc(-c2ccccc2)cc1 (stereo unspecified),> 2500 nM
20,OC(c1ccc(-c2ccccc2)cc1)C1CN2CCC1CC2 (stereo in doubt; 33),2500 nM

row,SMILES,IC50
1,OC1(c2ccc(-c3ccccc3)cc2)CN2CCC1CC2 (stereo in doubt; 2a(+)),7 nM
2,OC1(CCc2ccc(-c3ccccc3)cc2)CN2CCC1CC2 (stereo unspecified),7 nM
3,CC(C)=CCC/C(C)=C/CC/C(C)=C/COCC1(O)CN2CCC1CC2 (stereo unspecified),60 nM
4,O=S(=O)(CC1(O)CN2CCC1CC2)c1ccc(-c2ccccc2)cc1 (stereo unspecified),> 2500 nM
5,OC1(C#Cc2ccc(-c3ccccc3)cc2)CN2CCC1CC2 (stereo unspecified),3 nM
6,OC1(COc2ccc(-c3ccccc3)cc2)CN2CCC1CC2 (stereo unspecified),13 nM
7,OC1(c2ccc(C3CCCCC3)cc2)CN2CCC1CC2 (stereo unspecified),190 nM
8,CC(C)=CCC/C(C)=C/CC/C(C)=C/COC1CN2CCC1CC2 (stereo unspecified),70 nM
9,OC1(CSc2ccc(-c3ccccc3)cc2)CN2CCC1CC2 (stereo unspecified),8 nM
10,OC1(c2ccc(C3OCCCO3)cc2)CN2CCC1CC2 (stereo unspecified),> 2500 nM
11,c1ccc(-c2ccc(C3CN4CCC3CC4)cc2)cc1 (stereo unspecified),11 nM
12,c1ccc(-c2ccc(CC3CN4CCC3CC4)cc2)cc1 (stereo unspecified),27 nM
13,OC1(c2cnc(-c3ccccc3)s2)CN2CCC1CC2 (stereo unspecified),60 nM
14,c1ccc(-c2ccc(CCC3CN4CCC3CC4)cc2)cc1 (stereo unspecified),5 nM
15,OC1(c2cccc(-c3ccccc3)c2)CN2CCC1CC2 (stereo unspecified),60 nM
16,OC1(c2ccc(-c3ccccc3)cc2)CN2CCC1CC2 (stereo in doubt; 2a(-)),121 nM
17,OC1(c2ccc(-c3ccccn3)cc2)CN2CCC1CC2 (stereo unspecified),240 nM
18,OC1(c2ccc(-c3nccs3)cc2)CN2CCC1CC2 (stereo unspecified),30 nM
19,OC1(c2ccccc2)CN2CCC1CC2 (stereo unspecified),> 2500 nM
20,OC1(c2ccc(-c3ccc(F)cc3)cc2)CN2CCC1CC2 (stereo unspecified),18 nM

# Test system: Rattus norvegicus
# Test: Inhibition of cholesterol biosynthesis from mevolanate after oral dosing to rat
# Format: functional
# Outline: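 Rats were dosed orally, and cholesterol synthesis from mevalonate was then measured. ED50 (mg/kg) was derived from dose–response data and reported with 95% confidence limits.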
row,SMILES,ED50
1,OC1(c2ccc(-c3ccncc3)cc2)CN2CCC1CC2 (stereo unspecified),2.7 mg/kg
